# Laboratory results as given in ChEMBL document CHEMBL1240376, “Characterization of small ColE-like plasmids mediating widespread dissemination of the qnrB19 gene in commensal enterobacteria” (2010).
# Experiments:
# Assay type in all cases: functional
# [1] = test system: Escherichia coli; test: Antibacterial activity against ampicillin tetracyclin streptomycin kanamycin-resistant Escherichia coli isolate V32-1 carrying qnrB19 gene
# Procedure, shortened: (§1)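 MICs determined by broth microdilution following CLSI guidelines, with E. coli ATCC 25922 as quality-control strain in every run. Disk diffusion susceptibility was also performed per CLSI.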
# [2] = test system: Escherichia coli; test: Antibacterial activity against Escherichia coli HB101; procedure, shortened: as §1
# [3] = test system: Escherichia coli; test: Antibacterial activity against ampicillin sulfamethoxazole streptomycin kanamycin-resistant Escherichia coli isolate V6-9 carrying qnrB19 gene; procedure, shortened: as §1
# [4] = test system: Escherichia coli; test: Antibacterial activity against tetracycline trimethoprim sulfamethoxazole kanamycin-resistant Escherichia coli isolate C14-9 carrying qnrB19 gene; procedure, shortened: as §1
# [5] = test system: Escherichia coli; test: Antibacterial activity against ampicillin tetracycline trimethoprim sulfamethoxazole streptomycin-resistant Escherichia coli isolate Y6-7 carrying qnrB19 gene; procedure, shortened: as §1
# [6] = test system: Escherichia coli; test: Antibacterial activity against tetracycline sulfamethoxazole streptomycin kanamycin-resistant Escherichia coli isolate M66-6 carrying qnrB19 gene; procedure, shortened: as §1
Compound,MIC [1] [µg/mL],MIC [2] [µg/mL],MIC [3] [µg/mL],MIC [4] [µg/mL],MIC [5] [µg/mL],MIC [6] [µg/mL]
C[C@H]1COc2c(N3CCN(C)CC3)c(F)cc3c(=O)c(C(=O)O)cn1c23.C[C@H]1COc2c(N3CCN(C)CC3)c(F)cc3c(=O)c(C(=O)O)cn1c23.O [LEVOFLOXACIN],0.25,0.0075,0.25,0.25,–,–
CCn1cc(C(=O)O)c(=O)c2ccc(C)nc21 [NALIDIXIC ACID],32,4,32,32,16,16
CCn1cc(C(=O)O)c(=O)c2cc(F)c(N3CCNCC3)cc21 [NORFLOXACIN],0.25,0.003,0.5,0.5,0.25,0.25
